Experimental data from ChEMBL document CHEMBL1144749, “Development of 2-t butyl-N-methyl pyrimidones as potent inhibitors of HIV integrase” (Bioorg Med Chem Lett, 2008).
pIC50: −log10 of the molar value.

Assays:
[1] = system: Human immunodeficiency virus 1; assay: Antiviral activity against HIV1 3b in human MT4 cells assessed as inhibition of viral spread in presence of 10% heat-inactivated fetal bovine serum; type: functional; conditions: Human immunodeficiency virus 1, 3b, read-out: CIC95
Procedure, shortened: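 Spread assay: HIV-1 IIIb infection of MT-4 T-lymphoid cells in medium with 10% heat-inactivated FBS. CIC95 is the concentration inhibiting 95% of viral spread. Mean of at least 3 independent experiments.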

[2] = system: Human immunodeficiency virus 1; assay: Antiviral activity against HIV1 3b in human MT4 cells assessed as inhibition of viral spread in presence of 50% normal human serum; type: functional; conditions: Human immunodeficiency virus 1, 3b, read-out: CIC95
Procedure, shortened: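 Spread assay: HIV-1 IIIb infection of MT-4 T-lymphoid cells run with 50% normal human serum. CIC95 is the concentration inhibiting 95% of viral spread.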

[3] = (§1) AUC in Sprague-Dawley rat at 3 mg/kg, po; type: ADME, organism-based, Plasma; design: dose 3 mg/kg, route oral; conditions: Sprague-Dawley, plasma
Procedure, shortened: (§2)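 Sprague–Dawley rats dosed iv in 20% DMSO/60% PEG400/20% water, or orally as a 1% methylcellulose suspension. Outputs: AUC after po dosing, plasma clearance, terminal-phase plasma half life after iv dosing, oral bioavailability.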

[4] = (§3) Oral bioavailability in Sprague-Dawley rat at 3 mg/kg; type: ADME, organism-based; conditions: Sprague-Dawley, in vivo; procedure, shortened: as §2
[5] = Clearance in Sprague-Dawley rat plasma at 3 mg/kg, iv and 3 mg/kg, po; type: ADME, organism-based; procedure, shortened: as §2
Homo sapiens = organism: Homo sapiens; assay: Fraction unbound in human plasma proteins after 1 hr
[6] = Terminal half life in Sprague-Dawley rat plasma at 3 mg/kg, iv; type: ADME, organism-based; design: dose 3 mg/kg, route intravenous; procedure, shortened: as §2
[7] = molecular target: Human immunodeficiency virus type 1 integrase (Human immunodeficiency virus 1, UniProt Q7ZJM1); assay: Inhibition of HIV1 recombinant integrase strand transfer activity
Procedure, shortened: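 Strand-transfer assay: inhibitors added after integrase assembly and washes. IC50 is the concentration reducing integrase activity by 50%. Mean of at least three independent experiments.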

[8] = Metabolic stability assessed as intrinsic clearance in rat microsome at 1 uM after 90 mins; type: ADME; conditions: liver microsomes
Procedure, shortened: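 Compound at 1 µM with microsomes at 1 mg/ml. Substrate degradation followed by LC/MS/MS over a 90 min incubation.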

Rattus norvegicus [9] = assay: as §1; type: ADME, organism-based, Plasma; design: dose 3 mg/kg, route oral; conditions: in vivo; procedure, shortened: as §2
Rattus norvegicus [10] = assay: as §3; type: ADME, organism-based; conditions: in vivo; procedure, shortened: as §2

Chain of Human immunodeficiency virus type 1 integrase (Q7ZJM1 whole entry): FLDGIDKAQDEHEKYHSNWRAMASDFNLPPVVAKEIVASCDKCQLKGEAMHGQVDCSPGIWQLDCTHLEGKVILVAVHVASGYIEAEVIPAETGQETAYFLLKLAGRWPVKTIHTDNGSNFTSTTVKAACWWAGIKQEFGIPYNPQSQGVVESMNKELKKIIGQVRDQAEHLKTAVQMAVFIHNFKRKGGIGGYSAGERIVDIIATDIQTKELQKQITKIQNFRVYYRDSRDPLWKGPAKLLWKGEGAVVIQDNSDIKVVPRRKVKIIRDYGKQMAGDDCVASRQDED

SMILES	IC95 [1]	IC95 [2]	AUC [3]	bioavailability [4]	clearance [5]	fraction unbound at 1 h (Homo sapiens)	half-life [6]	pIC50 [7]	microsomal CLint at 1 µM [8]	AUC (Rattus norvegicus [9])	F (Rattus norvegicus [10])
O=C(NCc1ccc(F)cc1)c1nc(-c2cccs2)nc(O)c1O	> 10000 nM										
Cn1c(C(C)(C)C)nc(C(=O)NCc2ccc(F)cc2C(N)=O)c(O)c1=O	10 nM	10 nM	0.6 µM·h	23%	55 mL/min/kg	0.06	3.6 h	7.70			
Cn1c(C(C)(C)C)nc(C(=O)NCc2ccc(F)cc2S(C)(=O)=O)c(O)c1=O	10 nM	20 nM	0.6 µM·h	17%	37 mL/min/kg		1.8 h	7.70	63 µL/min/mg		
CCOc1ccccc1CNC(=O)c1nc(C(C)(C)C)n(C)c(=O)c1O	120 nM	500 nM						7.70			
CC(C)(C)c1nc(O)c(O)c(C(=O)NCc2ccc(F)cc2S(C)(=O)=O)n1								7.22			
CCOc1ccccc1CNC(=O)c1nc(C(C)(C)C)nc(O)c1O	1000 nM	> 1000 nM						8.00			
CC(C)(C)c1nc(O)c(O)c(C(=O)NCc2cccc3cc[nH]c23)n1	> 1000 nM	> 1000 nM						8.00			
CC(C)(C)c1nc(O)c(O)c(C(=O)NCc2ccc(F)cc2)n1	250 nM	2500 nM						8.00			
CC(C)NC(=O)c1cc(F)ccc1CNC(=O)c1nc(C(C)(C)C)n(C)c(=O)c1O	60 nM	60 nM				0.01	1.6 h	7.05		3.5 µM·h	44%
Cc1noc(-c2cc(F)ccc2CNC(=O)c2nc(C(C)(C)C)n(C)c(=O)c2O)n1	20 nM	120 nM						7.70			
Cn1c(C(C)(C)C)nc(C(=O)NCc2ccc(F)cc2C(=O)NCC(F)(F)F)c(O)c1=O	30 nM	120 nM				0.01		7.05			
Cn1c(C(C)(C)C)nc(C(=O)NCc2ccc(F)cc2C(=O)N2CCCC2)c(O)c1=O	120 nM	120 nM						6.64			
Cc1noc(-c2cc(F)ccc2CNC(=O)c2nc(C(C)(C)C)nc(O)c2O)n1	120 nM	> 1000 nM						7.70			
CN1CCN(C(=O)c2cc(F)ccc2CNC(=O)c2nc(C(C)(C)C)n(C)c(=O)c2O)CC1	120 nM	120 nM				0.34		6.31			
Cn1c(C(C)(C)C)nc(C(=O)NCc2ccc(F)cc2)c(O)c1=O	120 nM	370 nM						8.00			
Cn1c(C(C)(C)C)nc(C(=O)NCc2cccc3cc[nH]c23)c(O)c1=O	1000 nM	> 1000 nM						7.70			
CNC(=O)c1cc(F)ccc1CNC(=O)c1nc(C(C)(C)C)nc(O)c1O								7.70			
CCNC(=O)c1cc(F)ccc1CNC(=O)c1nc(C(C)(C)C)n(C)c(=O)c1O	20 nM	20 nM	1.8 µM·h	30%	21 mL/min/kg	0.03	2.6 h	7.15			
CN(C)C(=O)c1cc(F)ccc1CNC(=O)c1nc(C(C)(C)C)n(C)c(=O)c1O	30 nM	30 nM				0.18		6.74			
CNC(=O)c1cc(F)ccc1CNC(=O)c1nc(C(C)(C)C)n(C)c(=O)c1O	10 nM	10 nM	1.4 µM·h	18%	24 mL/min/kg	0.07	1.6 h	7.70	16 µL/min/mg		
CCCNC(=O)c1cc(F)ccc1CNC(=O)c1nc(C(C)(C)C)n(C)c(=O)c1O	30 nM	60 nM				0.02		7.15			
